Source: ChEMBL document CHEMBL2169866, “Antihypertensive profile of 2-thienyl-3,4-methylenedioxybenzoylhydrazone is mediated by activation of the A2A adenosine receptor” (Eur J Med Chem, 2012)

Tests used:
[1] = tested on: Rattus norvegicus; experiment: Antihypertensive activity in spontaneous hypertensive rat assessed as reduction in systolic blood pressure at 20 mg/kg/day, po for 7 days (reference value: 121.2 +/- 4.5 mmHg); format: functional, Artery
In short: (§1)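 Male SHR, 13 weeks old, received 20 mg/kg orally once daily for 14 days. Noninvasive tail-cuff plethysmography 4 h post-dose gave systolic pressure, diastolic pressure and heart rate. Measurements were made at baseline and on days 1, 3, 5, 7, 11 and 14. n = 6, mean ± SEM.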

[2] = tested on: Rattus norvegicus; experiment: Antihypertensive activity in spontaneous hypertensive rat assessed as reduction in systolic blood pressure at 20 mg/kg/day, po for 14 days (reference value: 121.2 +/- 4.5 mmHg); format: functional, Artery; in short: as §1
[3] = tested on: Rattus norvegicus; experiment: Antihypertensive activity in spontaneous hypertensive rat assessed as reduction in diastolic blood pressure at 20 mg/kg/day, po for 7 days (reference value: 72.6 +/- 4.7 mmHg); format: functional, Artery; in short: as §1
[4] = tested on: Rattus norvegicus; experiment: Antihypertensive activity in spontaneous hypertensive rat assessed as reduction in diastolic blood pressure at 20 mg/kg/day, po for 14 days (reference value: 72.6 +/- 4.7 mmHg); format: functional, Artery; in short: as §1
[5] = tested on: Rattus norvegicus; experiment: Effect on heart rate in spontaneous hypertensive rat at 20 mg/kg/day, po for 7 days (reference value: 383 +/- 21 bpm); format: organism-based; set-up: route oral; settings: in vivo, 168 h; in short: as §1
[6] = tested on: Rattus norvegicus; experiment: Effect on heart rate in spontaneous hypertensive rat at 20 mg/kg/day, po for 14 days (reference value: 383 +/- 21 bpm); format: organism-based; set-up: route oral; settings: in vivo, 336 h; in short: as §1
[7] = molecular target: T1, Adenosine receptor A1 (Homo sapiens) (UniProt P30542); experiment: Displacement of [3H]CCPA from human recombinant A1 receptor expressed in CHO cells at 10 uM; format: cell-based
T1 sequence (whole entry): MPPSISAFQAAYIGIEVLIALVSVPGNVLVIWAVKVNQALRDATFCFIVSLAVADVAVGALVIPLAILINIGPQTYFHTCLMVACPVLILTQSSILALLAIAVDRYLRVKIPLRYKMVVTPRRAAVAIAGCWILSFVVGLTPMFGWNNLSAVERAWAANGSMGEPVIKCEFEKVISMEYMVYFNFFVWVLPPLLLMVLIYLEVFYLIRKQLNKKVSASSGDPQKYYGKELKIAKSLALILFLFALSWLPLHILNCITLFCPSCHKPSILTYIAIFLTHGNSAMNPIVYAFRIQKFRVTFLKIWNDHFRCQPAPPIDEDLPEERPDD
In short: (§2)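 Radioligand competition binding used agonist radioligands at these levels: [3H]CCPA 1 nM for A1, [3H]CGS21680 6 nM for A2A, and [125I]AB-MECA 0.15 nM for A3. Results are expressed as percent inhibition of control specific binding: 100 − (measured specific binding / control specific binding × 100).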

[8] = molecular target: Adenosine receptor A2a (Homo sapiens) (UniProt P29274); experiment: Displacement of [3HCGS21680 from human recombinant A2A receptor expressed in HEK293 cells at 10 uM; format: cell-based; in short: as §2
[9] = molecular target: T2, Adenosine receptor A3 (Homo sapiens) (UniProt P0DMS8); experiment: Displacement of [[125I]AB-MECA from human recombinant A3 receptor expressed in HEK293 cells at 10 uM; format: cell-based; in short: as §2
T2 sequence (whole entry): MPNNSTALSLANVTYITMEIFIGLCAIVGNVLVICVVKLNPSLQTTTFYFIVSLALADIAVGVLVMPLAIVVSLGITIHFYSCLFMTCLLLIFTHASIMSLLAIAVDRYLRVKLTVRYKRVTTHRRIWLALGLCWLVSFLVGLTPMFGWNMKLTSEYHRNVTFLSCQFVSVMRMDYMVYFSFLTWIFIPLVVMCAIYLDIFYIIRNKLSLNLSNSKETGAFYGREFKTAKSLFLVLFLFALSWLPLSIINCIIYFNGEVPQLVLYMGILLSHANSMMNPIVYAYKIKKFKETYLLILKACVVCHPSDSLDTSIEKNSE

[10] = tested on: Aorta; experiment: Vasorelaxation activity in WKY rat aortic rings with denuded endothelium assessed as reduction in phenylephrine-induced contraction relative to untreated control; format: functional; set-up: scale not given: the % may be the effect or the level left
In short: (§3)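 Isolated thoracic aortic rings from WKY rats were studied by isometric tension recording. Endothelium was judged intact when acetylcholine gave >80% relaxation, and was removed mechanically where stated. Rings were precontracted with a single phenylephrine concentration (10), then exposed to cumulative test concentrations (1–300). DMSO served as control. L-NAME, ZM 241385 (100 nM) or glibenclamide (5 µM) were added 20 min before phenylephrine. IC50 was derived per experiment. n = 6, mean ± SEM.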

[11] = tested on: Aorta; experiment: Vasorelaxation activity in WKY rat aortic rings with intact endothelium assessed as reduction in phenylephrine-induced contraction relative to untreated control; format: functional; set-up: scale not given: the % may be the effect or the level left; in short: as §3
[12] = tested on: Aorta; experiment: Vasorelaxation activity in WKY rat aortic rings with denuded endothelium assessed as reduction in phenylephrine-induced contraction in presence of 5 uM KATP channel blocker glibenclamide; format: functional; set-up: scale not given: the % may be the effect or the level left; in short: as §3
[13] = tested on: Aorta; experiment: Vasorelaxation activity in WKY rat aortic rings with intact endothelium assessed as reduction in phenylephrine-induced contraction in presence of 100 nM A2A antagonist ZM241385; format: functional; set-up: scale not given: the % may be the effect or the level left; in short: as §3
[14] = tested on: Aorta; experiment: Vasorelaxation activity in WKY rat aortic rings with intact endothelium assessed as reduction in phenylephrine-induced contraction in presence of 100 uM NOS inhibitor L-NAME; format: functional; set-up: scale not given: the % may be the effect or the level left; in short: as §3
[15] = tested on: Aorta; experiment: Vasorelaxation activity in WKY rat aortic rings with intact endothelium assessed as reduction in phenylephrine-induced contraction; format: functional, tissue-based; in short: as §3
[16] = tested on: Rattus norvegicus; experiment: Effect on heart rate in WKY rat at 10 mg/kg/day, ip for 7 days (reference value: 383 +/- 21 bpm); settings: in vivo, 168 h
[17] = tested on: Rattus norvegicus; experiment: Effect on heart rate in WKY rat at 10 mg/kg/day, ip for 14 days (reference value: 383 +/- 21 bpm); settings: in vivo, 336 h
[18] = tested on: Rattus norvegicus; experiment: Effect on diastolic blood pressure in WKY rat at 10 mg/kg/day, ip for 7 days (reference value: 72.6 +/- 4.7 mmHg); settings: in vivo, 168 h
[19] = tested on: Rattus norvegicus; experiment: Effect on systolic blood pressure in WKY rat at 10 mg/kg/day, ip for 7 days (reference value: 121.1 +/- 4.5 mmHg); settings: in vivo, 168 h
[20] = tested on: Rattus norvegicus; experiment: Effect on diastolic blood pressure in WKY rat at 10 mg/kg/day, ip for 14 days (reference value: 72.6 +/- 4.7 mmHg); settings: in vivo, 336 h
[21] = tested on: Rattus norvegicus; experiment: Effect on systolic blood pressure in WKY rat at 10 mg/kg/day, ip for 14 days (reference value: 121.1 +/- 4.5 mmHg); settings: in vivo, 336 h
[22] = tested on: Rattus norvegicus; experiment: Effect on heart rate in spontaneous hypertensive rat at 10 mg/kg/day, ip for 7 days (reference value: 419 +/- 11 bpm); settings: in vivo, 168 h
[23] = tested on: Rattus norvegicus; experiment: Effect on heart rate in spontaneous hypertensive rat at 10 mg/kg/day, ip for 14 days (reference value: 419 +/- 11 bpm); settings: in vivo, 336 h
[24] = tested on: Rattus norvegicus; experiment: Antihypertensive activity in spontaneous hypertensive rat assessed as reduction in systolic blood pressure at 10 mg/kg/day, ip for 7 days (reference value: 226 +/-11 mmHg); settings: route intraperitoneal
[25] = tested on: Rattus norvegicus; experiment: Antihypertensive activity in spontaneous hypertensive rat assessed as reduction in systolic blood pressure at 10 mg/kg/day, ip for 14 days (reference value: 226 +/-11 mmHg); settings: route intraperitoneal
[26] = tested on: Rattus norvegicus; experiment: Antihypertensive activity in spontaneous hypertensive rat assessed as reduction in diastolic blood pressure at 10 mg/kg/day, ip for 7 days (reference value: 175.9 +/-7.3 mmHg); settings: route intraperitoneal
[27] = tested on: Rattus norvegicus; experiment: Antihypertensive activity in spontaneous hypertensive rat assessed as reduction in diastolic blood pressure at 10 mg/kg/day, ip for 14 days (reference value: 175.9 +/-7.3 mmHg); settings: route intraperitoneal

Adenosine receptor A2a (Homo sapiens), sequence (P29274 whole entry): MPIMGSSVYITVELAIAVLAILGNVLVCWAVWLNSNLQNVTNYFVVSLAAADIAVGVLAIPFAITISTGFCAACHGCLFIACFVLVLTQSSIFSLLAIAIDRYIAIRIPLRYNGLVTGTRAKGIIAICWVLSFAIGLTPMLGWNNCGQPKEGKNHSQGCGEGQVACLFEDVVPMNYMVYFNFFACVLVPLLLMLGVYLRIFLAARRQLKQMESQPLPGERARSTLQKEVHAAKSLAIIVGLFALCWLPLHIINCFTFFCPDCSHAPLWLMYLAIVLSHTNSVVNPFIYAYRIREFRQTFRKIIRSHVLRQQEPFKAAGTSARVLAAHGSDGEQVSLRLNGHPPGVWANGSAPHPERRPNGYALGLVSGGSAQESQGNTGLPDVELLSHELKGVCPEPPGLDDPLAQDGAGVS

inhibition [7]: 29.1% | inhibition [8]: 47.5% | inhibition [9]: 67.5% | IC50 [15]: 6.9 µM
Compound: O=C(N/N=C/c1ccc2c(c1)OCO2)c1cccs1
Activity [1]: 109 mmHg | Activity [2]: 109 mmHg | Activity [3]: 79.4 mmHg | Activity [4]: 88 mmHg | Activity [5]: 379 bpm | Activity [6]: 398 bpm | Activity [10]: 28.4% | Activity [11]: 100% | Activity [12]: 3.6% | Activity [13]: 8.3% | Activity [14]: 9.1% | Activity [15]: Dose-dependent effect | Activity [16]: 379 bpm | Activity [17]: 398 bpm | Activity [18]: 79.4 mmHg | Activity [19]: 109 mmHg | Activity [20]: 88 mmHg | Activity [21]: 109 mmHg | Activity [22]: 376 bpm | Activity [23]: 344.8 bpm | Activity [24]: 126.2 mmHg | Activity [25]: 118 mmHg | Activity [26]: 106.2 mmHg | Activity [27]: 95.5 mmHg
